Test results as given in ChEMBL document CHEMBL1136744, “Synthesis and activity of substituted 2-phenylquinolin-4-amines, antagonists of immunostimulatory CpG-oligodeoxynucleotides” (J Med Chem, 2003).

assay: Ability to reverse action of CpG-ODN on WEHI 231 murine B-cell lymphoma cells; type: functional, cell-based, Mus musculus
Method in brief: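 WEHI 231 murine B-lymphoma cells at 2 × 10⁵ per mL; anti-surface IgM (10 μg/mL) kills them, and CpG-ODN 1760 (6 µg/mL) reverses this. Compounds were added in triplicate at 3-fold dilutions, with or without anti-IgM. Cells were incubated 16 h at 37 °C, then pulsed with 0.5 μCi ³H-thymidine for 4 h. The concentration halving the CpG-ODN effect was read graphically from log dose-response plots. Quinacrine served as internal control.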

SMILES | Log 1/EC50
Cc1ccc(-c2cc(NCCCCCO)c3ccccc3n2)cc1 | 5.74
Cc1ccc(-c2cc(NCCCN3CCN(C)CC3)c3ccccc3n2)cc1 | 7.86
CCN(CC)CCNc1cc(-c2cccc(C)c2)nc2ccccc12 | 7.65
Cc1ccc(-c2cc(Nc3cc(CN4CCN(C)CC4)c(O)c(CN4CCN(C)CC4)c3)c3ccccc3n2)cc1 | 8.84
CCN(CC)CCNc1cc(-c2ccc(C)cc2)nc2ccccc12 | 7.73
CCN1CCCC1CNc1cc(-c2ccc(C)cc2)nc2ccccc12 (stereo unspecified) | 7.66
CN(C)CCNc1cc(-c2ccc(N3CCCCC3)cc2)nc2ccccc12 | 8.27
CCN1CCCC1CNc1cc(-c2cccc(C)c2)nc2ccccc12 (stereo unspecified) | 7.66
CN1CCN(CCNc2cc(-c3ccc(F)cc3)nc3ccccc23)CC1 | 7.73
Cc1cccc(-c2cc(NCCCN(C)C)c3ccccc3n2)c1 | 7.88
CN1CCN(Cc2ccc(-c3cc(NCCN4CCCC4)c4ccccc4n3)cc2)CC1 | 8.49
CN1CCN(Cc2cc(Nc3cc(-c4ccc(F)cc4)nc4ccccc34)ccc2O)CC1 | 7.67
Fc1ccc(-c2cc(NCCCCN3CCCC3)c3ccccc3n2)cc1 | 7.68
CN1CCN(c2ccc(-c3cc(NCCN4CCCC4)c4ccccc4n3)cc2)CC1 | 8.62
CN1CCCC1CCNc1cc(-c2ccc(F)cc2)nc2ccccc12 (stereo unspecified) | 7.88
CN1CCN(c2ccc(-c3cc(NCCCN4CCOCC4)c4ccccc4n3)cc2)CC1 | 8.66
Fc1ccc(-c2cc(NCCN3CCCC3)c3ccccc3n2)cc1 | 7.62
CN(C)CCCCNc1cc(-c2ccc(N3CCCCC3)cc2)nc2ccccc12 | 7.33
CCN1CCCC1CNc1cc(-c2ccc(F)cc2)nc2ccccc12 (stereo unspecified) | 7.77
CN1CCN(c2ccc(-c3cc(NCCC4CCCN4C)c4ccccc4n3)cc2)CC1 (stereo unspecified) | 8.7
Cc1cccc(-c2cc(NCCCN3CCOCC3)c3ccccc3n2)c1 | 7.3
NCCCCCNc1cc(-c2ccc(F)cc2)nc2ccccc12 | 7.81
Fc1ccc(-c2cc(NCCCN3CCOCC3)c3ccccc3n2)cc1 | 7.17
Cc1ccc(-c2cc(NCCCn3ccnc3)c3ccccc3n2)cc1 | 6.98
CN1CCN(CCNc2cc(-c3ccc(N4CCN(C)CC4)cc3)nc3ccccc23)CC1 | 8.82
CN1CCN(Cc2cccc(-c3cc(NCCC4CCCN4C)c4ccccc4n3)c2)CC1 (stereo unspecified) | 8.11

SMILES | Log 1/EC50
CN1CCN(c2ccc(-c3cc(NCCCCN4CCCC4)c4ccccc4n3)cc2)CC1 | 8.26
CN1CCN(Cc2cccc(-c3cc(NCCCn4ccnc4)c4ccccc4n3)c2)CC1 | 6.92
Cc1cccc(-c2cc(NCCN(C)C)c3ccccc3n2)c1 | 7.74
CN(C)CCCCNc1cc(-c2ccc(F)cc2)nc2ccccc12 | 7.76
CN(C)CCCNc1cc(-c2ccc(F)cc2)nc2ccccc12 | 7.86
Cc1ccc(-c2cc(Nc3ccc(O)c(CN4CCN(C)CC4)c3)c3ccccc3n2)cc1 | 7.88
OCCCCCNc1cc(-c2ccc(F)cc2)nc2ccccc12 | 5.16
Cc1cccc(-c2cc(OCCN(C)C)c3ccccc3n2)c1 | 5.51
Cc1cccc(-c2cc(NCCCn3ccnc3)c3ccccc3n2)c1 | 6.71
CN(C)CCCCCNc1cc(-c2ccc(N3CCN(C)CC3)cc2)nc2ccccc12 | 8.84
CN(C)CCCCNc1cc(-c2ccc(N3CCN(C)CC3)cc2)nc2ccccc12 | 8.91
Cc1ccc(-c2cc(NCCCN3CCOCC3)c3ccccc3n2)cc1 | 7.57
CN(C)CCCNc1cc(-c2ccc(N3CCCCC3)cc2)nc2ccccc12 | 7.8
CN1CCN(Cc2cc(Nc3cc(-c4ccc(N5CCN(C)CC5)cc4)nc4ccccc34)cc(CN3CCN(C)CC3)c2O)CC1 | 8.85
CN1CCN(Cc2cc(Nc3cc(-c4ccc(F)cc4)nc4ccccc34)cc(CN3CCN(C)CC3)c2O)CC1 | 8.76
Cc1ccc(-c2cc(OCCN(C)C)c3ccccc3n2)cc1 | 5.88
Cc1cccc(-c2cc(NCCCN3CCN(C)CC3)c3ccccc3n2)c1 | 7.56
Cc1cccc(-c2cc(NCCC3CCCN3C)c3ccccc3n2)c1 (stereo unspecified) | 7.85
Cc1ccc(-c2cc(NCCCN(C)C)c3ccccc3n2)cc1 | 7.94
CN(C)CCNc1cc(-c2ccc(N3CCN(C)CC3)cc2)nc2ccccc12 | 9.12
CN(C)CCNc1cc(-c2ccc(CN3CCN(C)CC3)cc2)nc2ccccc12 | 8.15
CN(C)CCCNc1cc(-c2ccc(N3CCN(C)CC3)cc2)nc2ccccc12 | 9
CN(C)CCCNc1cc(-c2ccc(CN3CCN(C)CC3)cc2)nc2ccccc12 | 8.04
CN1CCN(CCCNc2cc(-c3ccc(CN4CCN(C)CC4)cc3)nc3ccccc23)CC1 | 8.17
Cc1ccc(-c2cc(NCCN(C)C)c3ccccc3n2)cc1 | 7.91
